Consider 20 compounds from ChEMBL document CHEMBL3596132, “Antiproliferative activity of O4-benzo[c]phenanthridine alkaloids against HCT-116 and HL-60 tumor cells” (Bioorg Med Chem Lett, 2015).

SMILES strings stand for the structures.

Common to all, as to type: functional, cell-based
One assay has as its system HCT-116. The experiment in a line: Antiproliferative activity against human HCT116 cells assessed as inhibition of cell viability after 48 hrs by MTT assay. Conditions: HCT-116, 48 h. Put shortly:
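HCT-116 cells seeded at 2.0 × 10^3 per well and allowed to attach for 24 h at 37 °C, 5% CO2. Agents were added in FBS-containing medium for 48 h. MTT (5 mg/mL in PBS stock) was then added for 4 h, formazan dissolved in DMSO, and absorbance read at 570 nm. Viability expressed as percent of untreated controls; IC50 reported.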
(In general: Tetrazolium assays rely on reduction of a dye to a coloured formazan, in cell work by metabolically active cells.)

In another assay the test system is HL-60. The experiment in a line: Antiproliferative activity against human HL60 cells assessed as inhibition of cell viability after 48 hrs by WST-1 assay. Conditions: HL-60, 48 h. Put shortly: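 WST-1 assay. HL-60 cells were seeded at 1.0 × 10^4 per well in FBS-containing medium together with test agents and incubated 48 h. Absorbance read at 415 nm. Viability expressed as percent of untreated controls; IC50 reported.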

For the next assay, the system named is HepG2. The assay is described as follows: Cytotoxicity against human HepG2 cells.

On to `COc1c(O)ccc2c1-c1ccc3cc4c(cc3c1N(C)C2)OCO4`, for which the half-inhibitory concentration (IC50) with HCT-116 and with HL-60 was greater than 10 µM each time.
`COc1cc2c[n+](C)c3c4cc5c(cc4ccc3c2cc1OC)OCO5` [NITIDINE CHLORIDE]: the concentration for half-maximal inhibition (IC50) in the assay on HCT-116 turned out to be 4.42 µM; with HepG2 it was 3.52 µM; in the assay with HL-60, 3.41 µM.
Turning to `COc1ccc2c(c[n+](C)c3c4cc5c(cc4ccc23)OCO5)c1O`, the IC50 with HCT-116 turned out to be 1.31 µM; with HL-60, 0.79 µM.
The matching figures for `COc1cc2c(cc1O)c[n+](C)c1c3cc4c(cc3ccc21)OCO4`: greater than 10 µM and greater than 10 µM.
With `COc1ccc2c(c[n+](C)c3c4cc5c(cc4ccc23)OCO5)c1OC` [CHELERYTHRINE CHLORIDE], the IC50 in the assay with HCT-116 stood at 2.13 µM; in the assay with HL-60, 2.99 µM.
For `COc1cc2c(cc1OC)-c1ccc3cc4c(cc3c1N(C)C2)OCO4` the same measures were 6.61 µM and 4.51 µM.
`COc1cc2c(cc1O)-c1ccc3cc4c(cc3c1N(C)C2)OCO4`: the 50% inhibitory concentration (IC50) in the assay with HCT-116 is 7.28 µM; with HL-60 it was greater than 10 µM.
The matching figures for `COc1ccc2c(cnc3c4cc5c(cc4ccc23)OCO5)c1OC`: greater than 10 µM and greater than 10 µM.
The matching figures for `COc1cc2c(cnc3c4cc5c(cc4ccc23)OCO5)cc1O`: greater than 10 µM and greater than 10 µM.
For `COc1cc2cnc3c4cc5c(cc4ccc3c2cc1O)OCO5` the same measures were greater than 10 µM and greater than 10 µM.
Regarding `COc1cc2c[n+](C)c3c4cc5c(cc4ccc3c2cc1O)OCO5`, the IC50 was 3.35 µM in the assay on HCT-116 and 3.28 µM with HL-60.
For `COc1c(O)ccc2c[n+](C)c3c4cc5c(cc4ccc3c12)OCO5` the same measures were greater than 10 µM and greater than 10 µM.
On to `COc1ccc2c(cnc3c4cc5c(cc4ccc23)OCO5)c1O`, for which the IC50 with HCT-116 and in the assay on HL-60 was greater than 10 µM throughout.
Consider `COc1ccc2c(c1OC)CN(C)c1c-2ccc2cc3c(cc12)OCO3` [DIHYDROCHELERYTHRINE], for which the concentration for half-maximal inhibition (IC50) in the assay on HCT-116 and with HL-60 was greater than 10 µM each time.
With `COc1ccc2cnc3c4cc5c(cc4ccc3c2c1OC)OCO5`, the IC50 with HCT-116 and in the assay with HL-60 was greater than 10 µM each time.
For the compound `COc1ccc2c(c1O)CN(C)c1c-2ccc2cc3c(cc12)OCO3`, the half-inhibitory concentration (IC50) stood at 3.22 µM in the assay with HCT-116 and 4.96 µM with HL-60.
For `COc1ccc2c[n+](C)c3c4cc5c(cc4ccc3c2c1OC)OCO5` the same measures were 3.23 µM and 7.82 µM.
For the compound `COc1c(O)ccc2cnc3c4cc5c(cc4ccc3c12)OCO5`, the IC50 with HCT-116 and in the assay on HL-60 was greater than 10 µM each time.
With `COc1ccc2c(c1OC)-c1ccc3cc4c(cc3c1N(C)C2)OCO4`, the IC50 in the assay on HCT-116 and in the assay on HL-60 was greater than 10 µM in each case.
As for `COc1cc2cnc3c4cc5c(cc4ccc3c2cc1OC)OCO5`, the half-inhibitory concentration (IC50) in the assay on HCT-116 and in the assay with HL-60 was greater than 10 µM in each case.

Broadly, the IC50 is the midpoint of a concentration-inhibition curve.
